Assay outcomes: PubChem, Sanford-Burnham Center for Chemical Genomics
Shown are actives, neighbours in structure and some others; about 1.7% of the full set was active somewhere.
Scp-1 inhibitor: blocks human Scp-1 phosphatase activity. Q9GZU7. Recombinant Scp1, phosphopeptide, malachite green phosphate absorbance. inhibition, % at 20 µM. hit rate 0.88% among 340,000;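 active = inhibition above about 50% at 20 µM, limit read from the data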
Target sequence (Q9GZU7 76-261 limits assumed): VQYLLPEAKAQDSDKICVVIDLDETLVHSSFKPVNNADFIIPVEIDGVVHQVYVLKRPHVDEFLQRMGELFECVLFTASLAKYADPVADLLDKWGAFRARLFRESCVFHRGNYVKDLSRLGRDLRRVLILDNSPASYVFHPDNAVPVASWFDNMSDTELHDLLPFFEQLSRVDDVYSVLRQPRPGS
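Material: truncated SCP-1 phosphatase (76-261aa) / Buffer or medium: 50 mM Tris acetate pH 5.5, 0.005% Tween-20, 10 mM MgCl2 / Compound dosing: one concentration, 20 µM, with 1.0% DMSO / Incubation: 45 min room-temperature reaction, 5 min colour, 30 min stabiliser / Detection: colorimetric free-phosphate detection, absorbance 630 nm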
SUMO1-SIM PPI: alters human SUMO1 binding to SIM partners. inhibition, % at 20 µM. SUMO1 binding to a labelled peptide, TR-FRET, 1 h. P63165. AID 602429. hit rate 0.33% among 360,000; in the data active = inhibition above about 37%
Target sequence (P63165 whole entry, looked up): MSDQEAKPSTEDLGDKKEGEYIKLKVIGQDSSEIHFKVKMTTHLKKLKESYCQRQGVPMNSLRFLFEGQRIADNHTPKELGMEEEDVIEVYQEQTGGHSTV
LMPTP block: blocks human LMPTP phosphatase; P24666; recombinant LMPTP-A, OMFP fluorogenic substrate, fluorescence intensity; inhibition, % at 20 µM; hit rate 0.22% among 360,000;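 active = compounds that cut the enzyme signal by at least half of the control window in the single-dose screen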
Target sequence (P24666 whole entry, looked up): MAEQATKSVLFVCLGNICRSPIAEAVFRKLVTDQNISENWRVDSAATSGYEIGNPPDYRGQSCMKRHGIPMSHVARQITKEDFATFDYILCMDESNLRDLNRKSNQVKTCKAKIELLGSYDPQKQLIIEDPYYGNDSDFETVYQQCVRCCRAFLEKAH
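material = LMPTP-A | quantity = 0.625 nM enzyme | reagent = OMFP substrate, 400 µM final | buffer or medium = Bis-Tris pH 6.0, DTT, detergent | detection = endpoint fluorescence intensity from OMFP dephosphorylation | dosing = single 20 µM dose | read-out basis = % inhibition relative to no-enzyme and uninhibited control wells | control set = no-enzyme and uninhibited controls | timing = 50 min at room temperature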
STEP inh: STEP (human) phosphatase inhibition | inhibition, % at 20 µM | P54829 | recombinant STEP, OMFP fluorogenic substrate, fluorescence | AID 588621 | hit rate 0.25% among 360,000;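 active = inhibition at 20 µM, scaled per plate between control wells, above about 37%, limit read from the data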
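Assay system: isolated STEP enzyme / Timing: 20 min at room temperature, dark / Doses: 20 µM, 1% DMSO / Technique: fluorescence intensity, excitation 480 nm, emission 540 nm / Reagent: fluorogenic phosphatase substrate OMFP at 25 µM final / Measure: percent inhibition scaled to no-enzyme and uninhibited-enzyme controls, plate-pattern corrected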
DNMT1 inh: blocks human DNA methyltransferase DNMT1; DNMT1 molecular beacon, Hinp1I cleavage, fluorescence; inhibition (reported as % activation of signal), % at 10 µM; hit rate 0.83% among 360,000; AID 588458; in the data active = inhibition above about 50%
Beacon interf DR: shows spectral interference in the DNMT1 beacon assay; shares compounds with DNMT1 inh; molecular beacon fluorescence, spectral interference counter-screen; IC50, µM; 200 tested, under 10 active; AID 602382; call rule not given here
DNMT1 inh conf: DNMT1 inhibition confirmation, single concentration; DNMT1 molecular beacon HinP1I cleavage, fluorescence; shares compounds with DNMT1 inh; inhibition, % at 10 µM; hit rate 8% among 2,300;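 active = average inhibition of at least 30% in the single-concentration confirmation test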
Beacon interf: shows spectral interference in the DNMT1 beacon assay; shares compounds with DNMT1 inh; DNMT1 molecular beacon spectral interference counterscreen, fluorescence 485/520; hit rate 1% among 2,300; activation (fluorescence interference), % at 10 µM;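 active = activation of at least 30% at 10 µM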;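 note: DNMT1 catalytic domain with a HinP1I cleavage step and a FAM/dabcyl DNA beacon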
Of the large screens only hits and unclear results are named; the others gave an inactive call (follow-up assays come after a bar, where shown); ! = not confirmed by another sample.

COc1ccc(Cl)cc1NC(=O)c1cccc([N+](=O)[O-])c1O	DNMT1 inh 66 | DNMT1 inh conf inactive | Beacon interf inactive
CCOC(=O)c1c(C)[nH]c(C(=O)OCC(=O)Nc2ccc(OCC)cc2)c1C	DNMT1 inh 69 | DNMT1 inh conf inactive | Beacon interf inactive
O=C(Oc1ccc2c(c1)OCO2)c1cc2c(s1)CCC2	Scp-1 inhibitor 65, LMPTP block 52, DNMT1 inh 100 | DNMT1 inh conf inactive | Beacon interf inactive
COc1ccc2c(Cl)cc(NC(=O)Nc3c(C)cccc3C)nc2c1	none (no result: Scp-1 inhibitor)
C#CCNC(=O)c1ccc2sc([C@H]3C[C@H](O)[C@@H](CO)O3)nc2c1	none (no result: Scp-1 inhibitor)
CCc1ccccc1NC(=O)CSc1ccsc1[N+](=O)[O-]	DNMT1 inh 53.0 | DNMT1 inh conf inactive | Beacon interf inactive
Cn1nc(CC(=O)NC2CCCCCCCCCCC2)c2ccccc2c1=O	DNMT1 inh 69.1 | DNMT1 inh conf inactive | Beacon interf inactive
CCOc1cccc(NC(=O)CSc2sc3c(O)cc(=O)[nH]c3c2C#N)c1	none
O=C(CCC(=O)Nc1cccc(Cl)c1)N/N=C/c1cc([N+](=O)[O-])ccc1O	none
Cc1nn(Cc2ccccc2Cl)c(C)c1C(=O)N(C)CC(=O)Nc1cccc(F)c1	none
CC(NC(=O)C(NS(=O)(=O)c1cccc2nsnc12)C(C)C)c1ccccc1 (configuration not stated)	none
c1ccc(-c2nccc(-c3ccc(-n4cnc5ccccc54)cc3)n2)cc1	DNMT1 inh 82 | DNMT1 inh conf inactive | Beacon interf inactive
COc1ccc(-c2nn(-c3ccccc3)cc2CNC[C@H]2O[C@@H](n3cnc4c(=O)[nH]c(N)nc43)[C@H](O)[C@@H]2O)cc1	none (no result: Scp-1 inhibitor)
COc1ccccc1-n1c(SCC(=O)NCc2ccc3c(c2)OCO3)nc2cc([N+](=O)[O-])ccc21	DNMT1 inh 89.8 | DNMT1 inh conf inactive | Beacon interf inactive
Cc1ccc2nc(-c3ccccc3)c(-c3ccccc3)nc2c1	none
C=CCn1c(SCc2nc3sc(C(=O)O)c(C)c3c(=O)[nH]2)nnc1-c1ccccc1	none
Brc1cccc(-c2nc(-c3ccncc3)no2)c1	none
O=C(O)c1ccc(C[n+]2c(-c3ccccc3)csc2Nc2ccccc2)cc1	none
CCOc1ccc(/C=c2\sc3nc(-c4ccco4)nn3c2=O)cc1OCC	DNMT1 inh 65 | DNMT1 inh conf inactive | Beacon interf inactive
CC1=NN(c2cccc(C(=O)O)c2)C(=O)/C1=C\C=C\c1ccco1	Scp-1 inhibitor 80.0, STEP inh 41.1, DNMT1 inh 105.9 | Beacon interf DR inactive | DNMT1 inh conf 106.7 | Beacon interf inactive
Cn1c(NNC(=O)c2ccc(C(C)(C)C)cc2)cc(=O)n(C)c1=O	none
CC1CCCCC1NC(=O)COC(=O)c1ccc2c(=O)n3c(nc2c1)CCC3 (configuration not stated)	none
O=C(N/N=C/c1ccc2nccnc2c1)c1ccc(Br)cc1	none
O=c1ccn([C@@H]2O[C@H](CO)[C@@H](O)[C@H]2O)c(=O)[nH]1	DNMT1 inh 81.3 | DNMT1 inh conf inactive | Beacon interf inactive
O=C(Nc1ccc(-c2cn3ccccc3n2)cc1)c1ccc(Cl)cc1	DNMT1 inh 52.6 | DNMT1 inh conf inactive | Beacon interf inactive
O=C(N/N=C/c1cccc(F)c1)c1cc(-c2ccco2)nc2ccccc12	Scp-1 inhibitor 81, LMPTP block 56, DNMT1 inh 97 | Beacon interf DR inactive | DNMT1 inh conf 68 | Beacon interf inactive
Cc1ccc(C(=O)Nc2cccc(C(F)(F)F)c2)cc1NC(=O)c1nccn1C	DNMT1 inh 56! | DNMT1 inh conf inactive | Beacon interf inactive
O=S(=O)(Nc1ccc(-c2ccc(N3CCOCC3)nn2)cc1)c1ccc(Cl)c(Cl)c1	DNMT1 inh 83.3 | DNMT1 inh conf inactive | Beacon interf inactive
CCOc1cc(/C=C2/C(=N)N3N=C(C)SC3=NC2=O)ccc1OS(=O)(=O)c1ccc(C)cc1	DNMT1 inh 75 | DNMT1 inh conf inactive | Beacon interf inactive
CCCC(=O)N1CCC1(C)C(=O)NS(=O)(=O)c1cccc(F)c1 (configuration not stated)	none (no result: Scp-1 inhibitor)
C/C(=N\NS(=O)(=O)c1ccc([N+](=O)[O-])cc1)c1ccc(NC(=O)c2ccco2)cc1	none
CCOC(=O)/C=C1\CC(C(=O)OCC)Oc2ccccc21 (configuration not stated)	none
O=C(O)CN1C(=O)/C(=C\c2cc(Br)ccc2OCc2ccccc2Cl)SC1=S	DNMT1 inh 65 | Beacon interf DR inactive | DNMT1 inh conf 71 | Beacon interf inactive
CCOC(=O)c1ccccc1NC(=O)COC(=O)CCNS(=O)(=O)c1cccs1	none
O=C(CCCOc1ccc(Cl)cc1Cl)NNC(=O)c1ccc(NC(=O)c2ccccc2)cc1	LMPTP block 69, DNMT1 inh 73 | DNMT1 inh conf inactive | Beacon interf inactive
CCOC(=O)c1c(C)[nH]c(C(=O)OCC(=O)Nc2cc(C)ccc2OC)c1C	DNMT1 inh 62 | DNMT1 inh conf inactive | Beacon interf inactive
COc1ccc(-c2nc(CN3CCC(C(=O)N4CCOCC4)CC3)c(C)o2)cc1OC	none
COCCNC(=O)C1(C)CCN(C(=O)c2sccc2C)C1 (configuration not stated)	none (no result: Scp-1 inhibitor)
O=C(Nc1ccc(-c2nc3ncccc3o2)cc1)c1ccc([N+](=O)[O-])o1	DNMT1 inh 50 | DNMT1 inh conf inactive | Beacon interf inactive
COc1cc2c(cc1/C=C/C(=O)O)OC(C)C2 (configuration not stated)	none
C=CC[C@@H](CC(=O)N[C@H](CO)Cc1ccccc1)C(=O)NC[C@@H](OC(=O)[C@@H](CC=C)Cc1ccc(F)cc1)c1ccccc1	DNMT1 inh 77 | DNMT1 inh conf inactive | Beacon interf inactive
